Reference: ChEMBL document CHEMBL1128519, “Semisynthetic chemical modification of the antifungal lipopeptide echinocandin B (ECB): structure-activity studies of the lipophilic and geometric parameters of polyarylated acyl analogs of ECB” (J Med Chem, 1995)
In brackets after ≈: the same amount, converted by molar mass. Numbered stars: 1 amine (or outer) side, 2 acyl side, 3 side chain; on linkers, the order of the positions; unused ones are H or OH. Bridge positions count the residues as written; N and C are the ends. Square brackets hold non-standard residues; d marks the D form. Peptide text beside a SMILES is read from it. * marks the point of attachment. Orn(4R-OH,5R-OH) = O=C([C@H](C[C@@H](O)[C@@H](O)N[*:3])N[*:1])[*:2]; X16 = O=C(c1ccc(OCCOCCC23C[C@H]4C[C@@H](C2)C[C@@H](C3)C4)cc1)*; hTyr(3S-OH,4S-OH) = N[C@H](C(=O)O)[C@H](O)[C@@H](O)c1ccc(O)cc1; X3 = CC(C)(C)OCCOc1ccc(C#Cc2ccc(-c3ccc(C(=O)*)cc3)cc2)cc1; X4 = CC(C)(C)OCCOc1ccc(-c2ccc(-c3ccc(C(=O)*)cc3)cc2)cc1; X17 = CCCCOCCOc1ccc(C#Cc2ccc(-c3ccc(C(=O)*)cc3)cc2)cc1; X1 = O=C(c1ccc(-c2ccc(-c3ccc(-c4ccccc4)cc3)cc2)cc1)*; X20 = CCCCCOc1ccc(C#Cc2ccc(-c3ccc(C(=O)*)cc3)cc2)cc1; X6 = CCCCOCCOc1ccc(-c2ccc(-c3ccc(C(=O)*)cc3)cc2)cc1; X7 = CCCCCCOc1ccc(-c2ccc(-c3ccc(C(=O)*)cc3)cc2)cc1; X2 = CCCOc1ccc(C#Cc2ccc(-c3ccc(C(=O)*)cc3)cc2)cc1; Pro(3S-OH,4S-Me) = C[C@H]1CN[C@H](C(=O)O)[C@H]1O; X14 = COc1ccc(C#Cc2ccc(-c3ccc(C(=O)*)cc3)cc2)cc1; X5 = O=C(c1ccc(C#Cc2ccc(C#Cc3ccccc3)cc2)cc1)*; X8 = O=C(c1ccc(-c2ccc(C#Cc3ccccc3)cc2)cc1)*; X21 = CCCCOc1ccc(-c2ccc(C(=O)*)cc2)cc1; X9 = CCCCCCCCCCOc1ccc2cc(C(=O)*)ccc2c1; Hyp = O=C(O)[C@@H]1C[C@@H](O)CN1

Tests used:
Candida albicans [1] = assay: In vivo antifungal activity administered intraperitoneally against Candida albicans infections in mice.; assay type: functional; details: ip
Outline: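 Male ICR mice (18-20 g), X-irradiated with 400 r 24 h before iv tail-vein infection with 2 × 10^6 C. albicans A26 cells in saline. Compounds suspended in β-cyclodextrin, given parenterally at 0, 4, 24 and 48 h post-infection. 10 mice per dose, top dose 10 mg/kg with 2-fold dilutions down to 0.039 mg/kg. 7-day survival; ED50 by Reed-Muench.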

Candida albicans [2] = assay: In vivo antifungal activity administered orally against Candida albicans infections in mice.; assay type: functional; details: po
Outline: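 X-irradiated (400 r, 24 h prior) male ICR mice infected iv with 2 × 10^6 C. albicans A26 cells. Oral gavage in cremophor (5%)/linoleic acid (8%)/water vehicle, b.i.d. × 4 starting immediately post-infection. 10 mice per dose level. Study ends at day 7; ED50 = dose giving 50% survival, by Reed-Muench.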

[3] = biological target: Beta-1,3-glucan synthase (Candida albicans) (UniProt O13428); assay: In vitro inhibition of glucan synthase obtained from Candida albicans at a concentration of 10 ug/mL.
Beta-1,3-glucan synthase (Candida albicans), sequence (O13428 as listed by the source): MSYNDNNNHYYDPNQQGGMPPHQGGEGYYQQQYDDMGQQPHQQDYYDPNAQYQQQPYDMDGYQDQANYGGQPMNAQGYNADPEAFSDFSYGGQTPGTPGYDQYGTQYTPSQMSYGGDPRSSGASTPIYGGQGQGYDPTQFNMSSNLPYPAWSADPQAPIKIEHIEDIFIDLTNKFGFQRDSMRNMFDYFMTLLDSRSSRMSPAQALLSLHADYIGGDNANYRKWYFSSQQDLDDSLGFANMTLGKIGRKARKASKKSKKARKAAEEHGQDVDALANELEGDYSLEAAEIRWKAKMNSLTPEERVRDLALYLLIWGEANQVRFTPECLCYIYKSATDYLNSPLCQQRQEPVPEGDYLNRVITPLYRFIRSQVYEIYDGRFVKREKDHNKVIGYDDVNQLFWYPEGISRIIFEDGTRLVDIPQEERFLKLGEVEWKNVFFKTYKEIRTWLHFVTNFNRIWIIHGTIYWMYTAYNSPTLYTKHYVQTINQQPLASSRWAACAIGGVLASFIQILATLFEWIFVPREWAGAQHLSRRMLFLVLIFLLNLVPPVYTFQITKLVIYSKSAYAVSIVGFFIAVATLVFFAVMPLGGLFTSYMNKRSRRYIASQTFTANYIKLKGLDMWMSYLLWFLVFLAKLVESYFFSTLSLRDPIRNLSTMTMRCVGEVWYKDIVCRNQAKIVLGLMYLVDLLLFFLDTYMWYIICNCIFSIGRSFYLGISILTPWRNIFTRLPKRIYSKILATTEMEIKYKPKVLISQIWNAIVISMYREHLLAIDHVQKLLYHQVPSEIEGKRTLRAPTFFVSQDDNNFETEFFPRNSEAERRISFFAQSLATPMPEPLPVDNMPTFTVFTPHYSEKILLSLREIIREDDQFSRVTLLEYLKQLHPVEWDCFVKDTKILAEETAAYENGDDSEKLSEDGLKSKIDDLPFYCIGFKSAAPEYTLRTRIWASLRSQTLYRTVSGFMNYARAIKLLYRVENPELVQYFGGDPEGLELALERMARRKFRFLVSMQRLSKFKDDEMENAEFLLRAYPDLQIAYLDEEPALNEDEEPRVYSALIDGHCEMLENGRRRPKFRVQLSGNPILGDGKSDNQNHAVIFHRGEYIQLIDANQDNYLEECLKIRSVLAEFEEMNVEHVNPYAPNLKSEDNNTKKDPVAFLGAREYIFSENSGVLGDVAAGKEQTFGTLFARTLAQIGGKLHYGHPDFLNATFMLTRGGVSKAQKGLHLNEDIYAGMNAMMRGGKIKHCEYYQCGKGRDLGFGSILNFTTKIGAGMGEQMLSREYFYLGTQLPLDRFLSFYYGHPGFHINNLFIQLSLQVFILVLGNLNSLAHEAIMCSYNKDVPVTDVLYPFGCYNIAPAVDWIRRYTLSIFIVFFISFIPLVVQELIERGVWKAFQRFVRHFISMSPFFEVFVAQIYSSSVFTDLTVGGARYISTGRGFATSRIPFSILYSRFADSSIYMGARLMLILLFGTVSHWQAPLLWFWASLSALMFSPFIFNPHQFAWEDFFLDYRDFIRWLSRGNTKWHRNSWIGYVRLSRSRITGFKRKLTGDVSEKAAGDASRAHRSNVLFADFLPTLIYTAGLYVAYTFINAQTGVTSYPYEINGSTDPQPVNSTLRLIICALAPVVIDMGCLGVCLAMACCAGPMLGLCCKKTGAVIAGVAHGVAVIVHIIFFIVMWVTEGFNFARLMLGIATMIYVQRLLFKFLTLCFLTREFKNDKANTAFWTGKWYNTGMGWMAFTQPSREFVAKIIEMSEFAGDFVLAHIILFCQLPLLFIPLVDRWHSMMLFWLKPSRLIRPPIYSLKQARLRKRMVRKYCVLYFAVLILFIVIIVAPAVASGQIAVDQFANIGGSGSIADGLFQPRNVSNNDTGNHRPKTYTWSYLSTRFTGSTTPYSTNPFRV
Outline: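 Purified, solubilized β-(1,3)-D-glucan synthase prepared from C. albicans. Percent inhibition measured at 10 µg/mL compound, single determination.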

Candida albicans [4] = assay: Antifungal activity against Candida albicans; assay type: functional
Outline: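 Broth microdilution, C. albicans A26 (ATCC 62342) grown on Sabouraud dextrose agar at 35 °C; inoculum 1 × 10^5 conidia/mL in antibiotic 3 broth. Compounds dissolved at 1.0 mg/mL in methanol, 2-fold serial dilutions from 80 µg/mL, duplicate. Read after 48 h at 35 °C. MIC = lowest concentration completely inhibiting visible growth.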

Compound	ED50 (Candida albicans [1]) [mg/kg]	ED50 (Candida albicans [2]) [mg/kg]	inhibition [3] [%]	MIC (Candida albicans [4]) [µg/mL]
C[C@@H](O)[C@@H]1NC(=O)[C@H]([C@H](O)[C@@H](O)c2ccc(O)cc2)NC(=O)[C@@H]2C[C@@H](O)CN2C(=O)[C@H]([C@@H](C)O)NC(=O)[C@@H](NC(=O)c2ccc(-c3ccc(-c4ccc(-c5ccccc5)cc4)cc3)cc2)C[C@@H](O)[C@@H](O)NC(=O)[C@@H]2[C@@H](O)[C@@H](C)CN2C1=O (X1-[Orn(4R-OH,5R-OH)]T[Hyp][hTyr(3S-OH,4S-OH)]T[Pro(3S-OH,4S-Me)]; lactam 1-C)	0.4	39.7	74.7	< 0.01
CCCOc1ccc(C#Cc2ccc(-c3ccc(C(=O)N[C@H]4C[C@@H](O)[C@@H](O)NC(=O)[C@@H]5[C@@H](O)[C@@H](C)CN5C(=O)[C@H]([C@@H](C)O)NC(=O)[C@H]([C@H](O)[C@@H](O)c5ccc(O)cc5)NC(=O)[C@@H]5C[C@@H](O)CN5C(=O)[C@H]([C@@H](C)O)NC4=O)cc3)cc2)cc1 (X2-[Orn(4R-OH,5R-OH)]T[Hyp][hTyr(3S-OH,4S-OH)]T[Pro(3S-OH,4S-Me)]; lactam 1-C)	0.4	7	83.5	< 0.01
C[C@@H](O)[C@@H]1NC(=O)[C@H]([C@H](O)[C@@H](O)c2ccc(O)cc2)NC(=O)[C@@H]2C[C@@H](O)CN2C(=O)[C@H]([C@@H](C)O)NC(=O)[C@@H](NC(=O)c2ccc(-c3ccc(C#Cc4ccc(OCCOC(C)(C)C)cc4)cc3)cc2)C[C@@H](O)[C@@H](O)NC(=O)[C@@H]2[C@@H](O)[C@@H](C)CN2C1=O (X3-[Orn(4R-OH,5R-OH)]T[Hyp][hTyr(3S-OH,4S-OH)]T[Pro(3S-OH,4S-Me)]; lactam 1-C)	0.2	7.6	82.4	0.02 (≈ 0.0167 µM)
C[C@@H](O)[C@@H]1NC(=O)[C@H]([C@H](O)[C@@H](O)c2ccc(O)cc2)NC(=O)[C@@H]2C[C@@H](O)CN2C(=O)[C@H]([C@@H](C)O)NC(=O)[C@@H](NC(=O)c2ccc(-c3ccc(-c4ccc(OCCOC(C)(C)C)cc4)cc3)cc2)C[C@@H](O)[C@@H](O)NC(=O)[C@@H]2[C@@H](O)[C@@H](C)CN2C1=O (X4-[Orn(4R-OH,5R-OH)]T[Hyp][hTyr(3S-OH,4S-OH)]T[Pro(3S-OH,4S-Me)]; lactam 1-C)	0.4	21.3	76.1	0.06 (≈ 0.0513 µM)
C[C@@H](O)[C@@H]1NC(=O)[C@H]([C@H](O)[C@@H](O)c2ccc(O)cc2)NC(=O)[C@@H]2C[C@@H](O)CN2C(=O)[C@H]([C@@H](C)O)NC(=O)[C@@H](NC(=O)c2ccc(C#Cc3ccc(C#Cc4ccccc4)cc3)cc2)C[C@@H](O)[C@@H](O)NC(=O)[C@@H]2[C@@H](O)[C@@H](C)CN2C1=O (X5-[Orn(4R-OH,5R-OH)]T[Hyp][hTyr(3S-OH,4S-OH)]T[Pro(3S-OH,4S-Me)]; lactam 1-C)	4.5	16	81.3	0.01 (≈ 0.00907 µM)
CCCCOCCOc1ccc(-c2ccc(-c3ccc(C(=O)N[C@H]4C[C@@H](O)[C@@H](O)NC(=O)[C@@H]5[C@@H](O)[C@@H](C)CN5C(=O)[C@H]([C@@H](C)O)NC(=O)[C@H]([C@H](O)[C@@H](O)c5ccc(O)cc5)NC(=O)[C@@H]5C[C@@H](O)CN5C(=O)[C@H]([C@@H](C)O)NC4=O)cc3)cc2)cc1 (X6-[Orn(4R-OH,5R-OH)]T[Hyp][hTyr(3S-OH,4S-OH)]T[Pro(3S-OH,4S-Me)]; lactam 1-C)	0.3	13.6	80.1	0.03 (≈ 0.0256 µM)
CCCCCCOc1ccc(-c2ccc(-c3ccc(C(=O)N[C@H]4C[C@@H](O)[C@@H](O)NC(=O)[C@@H]5[C@@H](O)[C@@H](C)CN5C(=O)[C@H]([C@@H](C)O)NC(=O)[C@H]([C@H](O)[C@@H](O)c5ccc(O)cc5)NC(=O)[C@@H]5C[C@@H](O)CN5C(=O)[C@H]([C@@H](C)O)NC4=O)cc3)cc2)cc1 (X7-[Orn(4R-OH,5R-OH)]T[Hyp][hTyr(3S-OH,4S-OH)]T[Pro(3S-OH,4S-Me)]; lactam 1-C)	0.8	6.8		0.03 (≈ 0.026 µM)
C[C@@H](O)[C@@H]1NC(=O)[C@H]([C@H](O)[C@@H](O)c2ccc(O)cc2)NC(=O)[C@@H]2C[C@@H](O)CN2C(=O)[C@H]([C@@H](C)O)NC(=O)[C@@H](NC(=O)c2ccc(-c3ccc(C#Cc4ccccc4)cc3)cc2)C[C@@H](O)[C@@H](O)NC(=O)[C@@H]2[C@@H](O)[C@@H](C)CN2C1=O (X8-[Orn(4R-OH,5R-OH)]T[Hyp][hTyr(3S-OH,4S-OH)]T[Pro(3S-OH,4S-Me)]; lactam 1-C)	0.6	18.8	75.8	0.039 (≈ 0.0362 µM)
CCCCCCCCCCOc1ccc2cc(C(=O)N[C@H]3C[C@@H](O)[C@@H](O)NC(=O)[C@@H]4[C@@H](O)[C@@H](C)CN4C(=O)[C@H]([C@@H](C)O)NC(=O)[C@H]([C@H](O)[C@@H](O)c4ccc(O)cc4)NC(=O)[C@@H]4C[C@@H](O)CN4C(=O)[C@H]([C@@H](C)O)NC3=O)ccc2c1 (X9-[Orn(4R-OH,5R-OH)]T[Hyp][hTyr(3S-OH,4S-OH)]T[Pro(3S-OH,4S-Me)]; lactam 1-C)	1.6	46.1	82.2	0.005 (≈ 0.00451 µM)
COc1ccc(C#Cc2ccc(-c3ccc(C(=O)N[C@H]4C[C@@H](O)[C@@H](O)NC(=O)[C@@H]5[C@@H](O)[C@@H](C)CN5C(=O)[C@H]([C@@H](C)O)NC(=O)[C@H]([C@H](O)[C@@H](O)c5ccc(O)cc5)NC(=O)[C@@H]5C[C@@H](O)CN5C(=O)[C@H]([C@@H](C)O)NC4=O)cc3)cc2)cc1 (X14-[Orn(4R-OH,5R-OH)]T[Hyp][hTyr(3S-OH,4S-OH)]T[Pro(3S-OH,4S-Me)]; lactam 1-C)		19	81	0.02 (≈ 0.018 µM)
C[C@@H](O)[C@@H]1NC(=O)[C@H]([C@H](O)[C@@H](O)c2ccc(O)cc2)NC(=O)[C@@H]2C[C@@H](O)CN2C(=O)[C@H]([C@@H](C)O)NC(=O)[C@@H](NC(=O)c2ccc(OCCOCCC34C[C@H]5C[C@@H](C3)C[C@@H](C4)C5)cc2)C[C@@H](O)[C@@H](O)NC(=O)[C@@H]2[C@@H](O)[C@@H](C)CN2C1=O (X16-[Orn(4R-OH,5R-OH)]T[Hyp][hTyr(3S-OH,4S-OH)]T[Pro(3S-OH,4S-Me)]; lactam 1-C)		> 50	72.3	0.039 (≈ 0.0347 µM)
CCCCOCCOc1ccc(C#Cc2ccc(-c3ccc(C(=O)N[C@H]4C[C@@H](O)[C@@H](O)NC(=O)[C@@H]5[C@@H](O)[C@@H](C)CN5C(=O)[C@H]([C@@H](C)O)NC(=O)[C@H]([C@H](O)[C@@H](O)c5ccc(O)cc5)NC(=O)[C@@H]5C[C@@H](O)CN5C(=O)[C@H]([C@@H](C)O)NC4=O)cc3)cc2)cc1 (X17-[Orn(4R-OH,5R-OH)]T[Hyp][hTyr(3S-OH,4S-OH)]T[Pro(3S-OH,4S-Me)]; lactam 1-C)		10.6	81.9	0.02 (≈ 0.0167 µM)
CCCCCOc1ccc(C#Cc2ccc(-c3ccc(C(=O)N[C@H]4C[C@@H](O)[C@@H](O)NC(=O)[C@@H]5[C@@H](O)[C@@H](C)CN5C(=O)[C@H]([C@@H](C)O)NC(=O)[C@H]([C@H](O)[C@@H](O)c5ccc(O)cc5)NC(=O)[C@@H]5C[C@@H](O)CN5C(=O)[C@H]([C@@H](C)O)NC4=O)cc3)cc2)cc1 (X20-[Orn(4R-OH,5R-OH)]T[Hyp][hTyr(3S-OH,4S-OH)]T[Pro(3S-OH,4S-Me)]; lactam 1-C)		8.8	82.3	< 0.01
CCCCOc1ccc(-c2ccc(C(=O)N[C@H]3C[C@@H](O)[C@@H](O)NC(=O)[C@@H]4[C@@H](O)[C@@H](C)CN4C(=O)[C@H]([C@@H](C)O)NC(=O)[C@H]([C@H](O)[C@@H](O)c4ccc(O)cc4)NC(=O)[C@@H]4C[C@@H](O)CN4C(=O)[C@H]([C@@H](C)O)NC3=O)cc2)cc1 (X21-[Orn(4R-OH,5R-OH)]T[Hyp][hTyr(3S-OH,4S-OH)]T[Pro(3S-OH,4S-Me)]; lactam 1-C)	0.8		71.4	0.078 (≈ 0.0743 µM)
